Only some compounds are listed: those with a hit (about 1.6% of all), similar ones and a draw of the others.
CTSL1 counter: Fasciola hepatica cathepsin L1 inhibitors, primary screen, counter-screen for PFM18AAP inhibitor project, biochemical, QFRET, fluorogenic peptide substrate. AID 1906, 2009. inhibition, % at 5.96 µM. hit rate 0.49% among 300,000. recombinant F. hepatica cathepsin L1, Z-Leu-Arg-MCA fluorescence;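 active means inhibition above the mean of all tested compounds plus 3 SD, set per screening campaign, cut at about 17% in these data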;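 further: 0% = plate median of test compound wells and 100% = 1 µM Z-Phe-Ala-diazomethylketone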
TDP2 absorb: human TDP2 enzyme inhibitors, primary screen, biochemical, epi absorbance, recombinant enzyme; inhibition, % at 12.8 µM; T5PNP hydrolysis, p-nitrophenol absorbance 415 nm; AID 720702, 2013; hit rate 0.34% among 370,000; Tyrosyl-DNA phosphodiesterase 2 (Homo sapiens), O95551;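 active means inhibition above the mean of all tested compounds plus 3 SD, set per campaign, cut at about 25% in these data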;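 further: 0% = DMSO with enzyme and 100% = buffer with substrate but no TDP2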
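Assay system: Recombinant human TDP2 | Quantity: 120 nM TDP2 per well | Incubation: 2 h at 37 °C | Signal: Epi absorbance | Evaluation: Percent inhibition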
PAD4 inh: human PAD4 inhibitors, primary screen, biochemical, fluorescence polarization, 1536-well format | Protein-arginine deiminase type-4 (Homo sapiens), Q9UM07 | recombinant PAD4, RCA probe fluorescence polarization | inhibition, % at 6.36 µM | hit rate 0.41% among 330,000;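 active means percent inhibition above a cutoff equal to the mean of all tested compounds plus 3 SD, cut at about 15% in these data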;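 further: 0% = PAD4 with RCA probe and DMSO and 100% = probe without PAD4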
Target sequence (Q9UM07 whole entry, looked up): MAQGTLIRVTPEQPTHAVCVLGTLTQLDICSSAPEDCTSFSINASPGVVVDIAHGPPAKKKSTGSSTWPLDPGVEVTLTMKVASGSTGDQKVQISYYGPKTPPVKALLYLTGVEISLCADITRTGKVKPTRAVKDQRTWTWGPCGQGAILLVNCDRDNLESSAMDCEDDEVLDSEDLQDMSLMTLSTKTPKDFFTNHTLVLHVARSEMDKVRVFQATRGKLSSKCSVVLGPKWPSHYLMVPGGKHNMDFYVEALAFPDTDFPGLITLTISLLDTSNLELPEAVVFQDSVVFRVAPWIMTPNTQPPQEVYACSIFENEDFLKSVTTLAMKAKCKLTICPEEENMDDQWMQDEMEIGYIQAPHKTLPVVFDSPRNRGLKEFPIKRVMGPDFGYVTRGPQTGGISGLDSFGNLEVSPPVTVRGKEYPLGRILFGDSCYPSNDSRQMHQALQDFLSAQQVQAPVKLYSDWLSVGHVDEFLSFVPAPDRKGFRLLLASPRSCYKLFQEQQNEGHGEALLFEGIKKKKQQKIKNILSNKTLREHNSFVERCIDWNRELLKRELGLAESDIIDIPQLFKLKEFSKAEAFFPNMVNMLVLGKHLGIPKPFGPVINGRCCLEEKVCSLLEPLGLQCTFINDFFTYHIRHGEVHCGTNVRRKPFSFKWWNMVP
UCH37 inh: inhibitors of human UCH37 deubiquitinase, primary screen, biochemical, Ub-AMC cleavage, fluorescence; Ubiquitin carboxyl-terminal hydrolase isozyme L5 (Homo sapiens), Q9Y5K5; purified proteasome/UCH37; inhibition, % (no concentration beside the values); hit rate 0.33% among 330,000; AID 588478, 2011;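 active means mean inhibition over replicate wells above about 20%, limit read from the data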;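 further: 0% = compound-free wells with enzyme and 100% = wells lacking proteasome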
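Assay system: Proteasome-bound UCH37. Buffer or medium: pH 7.4 Tris-HCl (50 mM) with ovalbumin, ATP-MgCl2, DTT. Incubation: 30 min preincubation with enzyme, 25 min cleavage at room temperature. Measured by: fluorescence, ex 355 nm, em 460 nm. Read-out basis: percent inhibition. Control set: wells without proteasome as full block, compound-free enzyme plus substrate as uninhibited.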
HKDC1 inh: HKDC1 hexokinase inhibitors, primary screen, biochemical, fluorescence, uHTS | recombinant HKDC1, G6PDH/diaphorase resazurin coupled fluorescence | inhibition, % at 20 µM | hit rate 0.16% among 340,000 | AID 493160, 2011;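 active means inhibition above about 35% when tested at 20 µM, limit read from the data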;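 further: plate controls were DMSO wells with enzyme for no effect and DMSO wells lacking enzyme for full effect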
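Assay system: recombinant HKDC1 hexokinase; detection: coupled resazurin fluorescence, excitation 525 nm, emission 613 nm; benchmarks: DMSO-plus-enzyme-mix negative control, buffer-substituted positive control; compound dosing: single 20 µM dose; schedule: 90 min at room temperature in dark; also added: glucose plus 1 mM ATP as hexokinase substrates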
GSTO1 counter: inhibitors of recombinant GSTO1, primary screen, counter-screen for RBBP9 inhibitor project, biochemical, fluorescence polarization; inhibition, % at 5.96 µM; activity-based probe fluorescence polarization; AID 1974, 2009; Glutathione S-transferase omega-1 (Homo sapiens), P78417; hit rate 1.1% among 300,000;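 active means inhibition above the campaign mean inhibition plus 3 SD, cut at about 35% in these data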;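 further: 0% = GSTO1-1 with DMSO and 100% = wells lacking GSTO1-1 enzyme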
GSTO1 confirm: GSTO1 inhibitor hit confirmation, counter-screen for RBBP9 inhibitor project, biochemical, fluorescence polarization, triplicate; shares compounds with GSTO1 counter; AID 2176, 2009; recombinant GSTO1, probe fluorescence polarization; hit rate 54% among 2,400; inhibition, % at 5.96 µM;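 active means inhibition above the primary screen's cutoff, its mean inhibition plus 3 SD, cut at about 35% in these data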;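 further: loss of polarization as inhibitors block binding of rhodamine sulfonate ester activity probe; 0% = GSTO1 with DMSO and 100% = wells lacking GSTO1 enzyme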
* marks the source's active call; other numbers are inactive results; / = not tested or not shown.

SMILES	CTSL1 counter	TDP2 absorb	PAD4 inh	UCH37 inh	HKDC1 inh	GSTO1 counter	GSTO1 confirm
CC#CC#Cc1cccc(=O)o1	10	9	1	10	-1	82*	80*
Cc1ccc2nc(/C(C#N)=C\c3ccc([N+](=O)[O-])o3)[nH]c2c1	-3	-8	-27	4	12	39*	23
O=c1[nH]c2ccccc2c(O)c1SCCO	-4	3	1	0	-9	3	/
Cc1ccccc1NCC(=O)N=Nc1c(O)[nH]c2ccc([N+](=O)[O-])cc12	4	5	-3	8	1	45*	50*
Cc1ccc(C2CC(c3cccs3)=NN2C(=O)CCl)cc1 (centres undefined)	52*	4	7	/	25	87*	97*
O=C(NCCN1CCOCC1)NC1(C(F)(F)F)Oc2ccc(Cl)cc2O1 (centres undefined)	-5	1	-4	1	-4	49*	6
CCc1ccc(NC(=O)C2CC(=O)N=C(N)S2)cc1 (centres undefined)	-1	-9	0	4	-6	3	/
Cc1cc(N)ccc1N1CCCC1	-1	/	28*	/	15	73*	6
COC(=O)\C(C(C)=O)=C(/C=C/C=C/C=C/N(C)C)N(C)C	0	6	4	9	8	38*	-44
Cc1ccc(S(=O)(=O)N2CCN(CC(=O)N/N=C\c3ccc(O)c(O)c3)CC2)cc1	6	-12	2	/	2	46*	3
CC(=NNC(=O)c1nnn(-c2nonc2N)c1-c1cccs1)c1cccnc1	/	/	/	5	/	/	/
COc1cccc2c(SCC(=O)NN=Cc3ccccc3)cc(C)nc12	/	/	/	-38	/	/	/
O=C(NC1CCCCC1)Oc1cc2oc(=O)sc2cc1Br	-1	-2	-3	3	0	51*	14
[O-][n+]1onc2c1CCC(=N/O)/C2=N\Nc1ccccc1	1	/	4	/	/	40*	13
O=C(O)C1CCN(C(=O)c2ccccc2Cl)CC1	-3	7	4	5	-13	-1	/
Cc1cc(=O)[nH]c(N=N/C(=N/Nc2ccc(O)cc2)c2ccccc2)n1	3	1	-7	/	5	52*	8
O=C(NCCCN1CCOCC1)C(=O)NN=Cc1ccccc1O	/	/	/	4	/	/	/
O=C(NCc1ccc2c(c1)OCO2)c1nnc(Cc2ccc(Cl)cc2)o1	1	4	-2	1	-2	59*	1
Cc1ccc(SCc2c(C(=O)NN=Cc3ccoc3)nnn2-c2nonc2N)cc1	/	/	/	2	/	/	/
Cc1ccc(SC/C(O)=C(\C#N)c2nc3ccccc3s2)cc1	2	7	-2	/	14	49*	48*
COc1ccc(/C=C2\SC(N)=NC2=O)cc1	/	7	/	3	3	/	/
Cc1ccc(N(NC(=O)C(O)(c2ccccc2)c2ccccc2)C(=O)CCl)cc1	81*	-12	7	4	4	82*	92*
CCN(CC)S(=O)(=O)c1cccc(C(=O)N/N=C/c2ccc(O)c(O)c2O)c1	-3	-6	-1	/	2	63*	20
Cc1ccn2cc(-c3ccc(O)c(O)c3)nc2c1	-5	-8	-1	-5	0	60*	12
CCN1CCc2c(sc(N)c2C#N)C1	-2	-6	-10	-16	4	2	/
Nn1cnnc1NN=Cc1ccccc1C(F)(F)F	/	/	/	5	/	/	/
O=C1C=C(Nc2ccccc2)C(=O)c2ccccc21	2	-6	-12	6	12	32	/
COc1cccc(C(=O)NCC(=O)NN=Cc2cccc(OC(=O)c3ccc([N+](=O)[O-])cc3)c2)c1	/	/	/	2	/	/	/

Assay outcomes from PubChem BioAssay.
